Consider 15 compounds from ChEMBL document CHEMBL1153430 (J Med Chem, 2009).

Some results are limits rather than exact numbers.

Tested on in one experiment: not listed separately
The experiment is described as follows: Negative inotropic activity in guinea pig left atrium assessed as decrease in atrial tension. As to conditions: Cavia porcellus, Cardiac atrium. The experiment is classed as functional, tissue-based.
Broadly, the EC50 is the concentration needed to bring the measured effect to its halfway point. In the case of `C/C(=C/S(C)(=O)=O)n1c(C(=O)c2ccc(Cl)cc2)noc1=O`, the EC50 was 1110 nM.

With `C/C(=C/SCc1ccccc1)n1c(C(=O)c2ccc(Cl)cc2)noc1=O`, the EC50 was determined as 1550 nM.

`C/C(=C/SCc1ccccc1)n1c(C(=O)c2ccc(Br)cc2)noc1=O`: the half-maximal effective concentration (EC50) was determined as 1280 nM.

For `C/C(=C/Sc1sc([N+](=O)[O-])cc1[N+](=O)[O-])n1c(C(=O)c2ccc(Cl)cc2)noc1=O`, the half-maximal effective concentration (EC50) is 1420 nM.

On to `CCS/C=C(/C)n1c(C(=O)c2ccc(Cl)cc2)noc1=O`, for which the EC50 turned out to be 2090 nM.

With `C/C(=C/SS/C=C(/C)n1c(C(=O)c2ccc(Br)cc2)noc1=O)n1c(C(=O)c2ccc(Br)cc2)noc1=O`, the EC50 was 1700 nM.

Consider `CCOC1(c2ccc(Cl)cc2)SC=C(C)n2c1noc2=O` (configuration not stated), for which the EC50 was 270 nM.

As to `CCS/C=C(/C)n1c(C(=O)c2ccc(Br)cc2)noc1=O`, the concentration giving a half-maximal response (EC50) was found to be 1330 nM.

As to `CS/C=C(/C)n1c(C(=O)c2ccc(Cl)cc2)noc1=O`, the EC50 was determined as 1450 nM.

Regarding `C/C(=C/[S+](C)[O-])n1c(C(=O)c2ccc(Br)cc2)noc1=O` (configuration not stated), the EC50 stood at 480 nM.

As to `C/C(=C/SS/C=C(/C)n1c(C(=O)c2ccc(Cl)cc2)noc1=O)n1c(C(=O)c2ccc(Cl)cc2)noc1=O`, the EC50 is 4390 nM.

As for `C=CCS/C=C(/C)n1c(C(=O)c2ccc(Br)cc2)noc1=O`, the half-maximal effective concentration (EC50) turned out to be 1290 nM.

With `CCCS/C=C(/C)n1c(C(=O)c2ccc(Br)cc2)noc1=O`, the EC50 is 1220 nM.

As to `C/C(=C/SCC(C)C)n1c(C(=O)c2ccc(Cl)cc2)noc1=O`, the EC50 was 2070 nM.

Another experiment deals with Aorta. The experiment is described as follows: Vasorelaxant activity in potassium-depolarized guinea pig thoracic aorta assessed as inhibition of calcium-induced contraction at 50 uM. The experiment is classed as functional, Cavia porcellus. Also noted: scale not given: the % may be the effect or the level left.
Conditions: not given
For `C/C(=C/[S][Ag])n1c(C(=O)c2ccc(Cl)cc2)noc1=O`, the Activity stood at 4%.

For the compound `C/C(=C/SCc1ccccc1)n1c(C(=O)c2ccc(Br)cc2)noc1=O`, the Activity is on record as 6%.

As for `C/C(=C/Sc1sc([N+](=O)[O-])cc1[N+](=O)[O-])n1c(C(=O)c2ccc(Cl)cc2)noc1=O`, the Activity was determined as 35%.

For `CCOC1(c2ccc(Cl)cc2)SC=C(C)n2c1noc2=O` (configuration not stated), the Activity is given as 28%.

Turning to `CS/C=C(/C)n1c(C(=O)c2ccc(Cl)cc2)noc1=O`, the Activity turned out to be 8%.

Tested on in another experiment: not listed separately
The experiment is described as follows: Negative inotropic activity in guinea pig left atrium assessed as decrease in atrial tension at 5 uM relative to control. The experiment is classed as functional, Cavia porcellus, Cardiac atrium. Also on record: scale not given: the % may be the effect or the level left.
Conditions: not given
The procedure, abridged:
(§1)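 Guinea pig isolated atria, compound given at increasing doses. Left atrium driven at 1 Hz: percent decrease in developed tension (inotropy, EC50). Spontaneously beating right atrium: percent decrease in rate (chronotropy, EC30). Probit analysis (Litchfield-Wilcoxon), n = 6-7. Potencies not calculated when maximal effect <50%.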
Turning to `CCOC1(c2ccc(Cl)cc2)SC=C(C)n2c1noc2=O` (configuration not stated), the Activity turned out to be 53%.

Tested on in a further experiment: not listed separately
The experiment is described as follows: Negative chronotropic activity in guinea pig spontaneously beating right atrium assessed as decrease in atrial rate at 100 uM relative to control. The experiment is classed as functional, Cavia porcellus, Cardiac atrium. Also on record: scale not given: the % may be the effect or the level left.
Conditions: not given
In outline: as §1
Consider `C/C(=C/[S][Ag])n1c(C(=O)c2ccc(Cl)cc2)noc1=O`, for which the Activity is 7%.

Turning to `C/C(=C/S(C)(=O)=O)n1c(C(=O)c2ccc(Cl)cc2)noc1=O`, the Activity amounted to 7%.

With `C/C(=C/SCc1ccccc1)n1c(C(=O)c2ccc(Cl)cc2)noc1=O`, the Activity stood at 5%.

Take `C/C(=C/SS/C=C(/C)n1c(C(=O)c2ccc(Br)cc2)noc1=O)n1c(C(=O)c2ccc(Br)cc2)noc1=O`: the Activity was 9%.

On to `CCS/C=C(/C)n1c(C(=O)c2ccc(Br)cc2)noc1=O`, for which the Activity is reported as 18%.

Regarding `C/C(=C/[S+](C)[O-])n1c(C(=O)c2ccc(Br)cc2)noc1=O` (configuration not stated), the Activity is recorded as 33%.

Consider `C/C(=C/SS/C=C(/C)n1c(C(=O)c2ccc(Cl)cc2)noc1=O)n1c(C(=O)c2ccc(Cl)cc2)noc1=O`, for which the Activity is 4%.

In the case of `CCCS/C=C(/C)n1c(C(=O)c2ccc(Br)cc2)noc1=O`, the Activity came to 10%.

On to `C/C(=C/SCC(C)C)n1c(C(=O)c2ccc(Cl)cc2)noc1=O`, for which the Activity was 5%.

For the next experiment, the system named is Aorta. The experiment is described as follows: Vasorelaxant activity in potassium-depolarized guinea pig thoracic aorta assessed as inhibition of calcium-induced contraction. Format: functional, Cavia porcellus. Also on record: scale not given: the % may be the effect or the level left.
Conditions: not given
Consider `C/C(=C/[S][Ag])n1c(C(=O)c2ccc(Cl)cc2)noc1=O`, for which the Activity is reported as below 30%.

Another experiment concerns the target Voltage-gated L-type calcium channel (Rattus norvegicus, UniProt P22002+Q02485+P27732). The experiment is described as follows: Displacement of [3H]diltiazem from L-type calcium channel in Sprague-Dawley rat cardiac myocytes by liquid scintillation counting. Format: cell-based.
Conditions: not given
For orientation: Loss of bound radioactivity is the signal in a displacement assay; it reports binding, not function.
A word on the Ki: it is a dissociation constant, usually derived from enzyme kinetics or from competition with a known ligand. Consider `C/C(=C/SS/C=C(/C)n1c(C(=O)c2ccc(Br)cc2)noc1=O)n1c(C(=O)c2ccc(Br)cc2)noc1=O`, for which the inhibitory constant (Ki) worked out at 200 nM.

Consider `C/C(=C/[S+](C)[O-])n1c(C(=O)c2ccc(Br)cc2)noc1=O` (configuration not stated), for which the Ki amounted to 23680 nM.

Tested on in a further experiment: not listed separately
The experiment is described as follows: Negative chronotropic activity in guinea pig spontaneously beating right atrium assessed as decrease in atrial rate at 50 uM relative to control. Format: functional, Cavia porcellus, Cardiac atrium. Also on record: scale not given: the % may be the effect or the level left.
Conditions: not given
The procedure, abridged: as §1
For `C/C(=C/Sc1sc([N+](=O)[O-])cc1[N+](=O)[O-])n1c(C(=O)c2ccc(Cl)cc2)noc1=O`, the Activity stood at 15%.

For `CCS/C=C(/C)n1c(C(=O)c2ccc(Cl)cc2)noc1=O`, the Activity worked out at 30%.

On to `CCOC1(c2ccc(Cl)cc2)SC=C(C)n2c1noc2=O` (configuration not stated), for which the Activity worked out at 16%.

With `CS/C=C(/C)n1c(C(=O)c2ccc(Cl)cc2)noc1=O`, the Activity amounted to 10%.

Take `C=CCS/C=C(/C)n1c(C(=O)c2ccc(Br)cc2)noc1=O`: the Activity was 18%.

Tested on in another experiment: not listed separately
The experiment is described as follows: Negative inotropic activity in guinea pig left atrium assessed as decrease in atrial tension at 1 uM relative to control.
Conditions: not given
Also on record: scale not given: the % may be the effect or the level left. Format: functional, Cavia porcellus, Cardiac atrium.
In the case of `C/C(=C/[S][Ag])n1c(C(=O)c2ccc(Cl)cc2)noc1=O`, the Activity is 49%.

Tested on in a further experiment: not listed separately
The experiment is described as follows: Negative inotropic activity in guinea pig left atrium assessed as decrease in atrial tension at 50 uM relative to control.
Conditions: not given
Also on record: scale not given: the % may be the effect or the level left. Format: functional, Cavia porcellus, Cardiac atrium.
Turning to `C/C(=C/SCc1ccccc1)n1c(C(=O)c2ccc(Br)cc2)noc1=O`, the Activity is 80%.

In the case of `C/C(=C/Sc1sc([N+](=O)[O-])cc1[N+](=O)[O-])n1c(C(=O)c2ccc(Cl)cc2)noc1=O`, the Activity amounted to 67%.

On to `CCS/C=C(/C)n1c(C(=O)c2ccc(Cl)cc2)noc1=O`, for which the Activity worked out at 75%.

Turning to `CS/C=C(/C)n1c(C(=O)c2ccc(Cl)cc2)noc1=O`, the Activity came to 71%.

Tested on in a further experiment: not listed separately
The experiment is described as follows: Negative chronotropic activity in guinea pig spontaneously beating right atrium assessed as decrease in atrial rate at 10 uM relative to control. Also noted: scale not given: the % may be the effect or the level left.
Conditions: not given
The experiment is classed as functional, Cavia porcellus, Cardiac atrium. The procedure, abridged:
as §1
Take `C/C(=C/SCc1ccccc1)n1c(C(=O)c2ccc(Br)cc2)noc1=O`: the Activity is listed as 31%.

The test system of another experiment is Aorta. The experiment is described as follows: Vasorelaxant activity in potassium-depolarized guinea pig thoracic aorta assessed as inhibition of calcium-induced contraction at 100 uM. The experiment is classed as functional, Cavia porcellus.
Conditions: not given
Also on record: scale not given: the % may be the effect or the level left.
`C/C(=C/S(C)(=O)=O)n1c(C(=O)c2ccc(Cl)cc2)noc1=O`: the Activity was 13%.

For the compound `C/C(=C/SCc1ccccc1)n1c(C(=O)c2ccc(Cl)cc2)noc1=O`, the Activity came out at 33%.

As to `CCS/C=C(/C)n1c(C(=O)c2ccc(Cl)cc2)noc1=O`, the Activity came to 27%.

`C/C(=C/SS/C=C(/C)n1c(C(=O)c2ccc(Br)cc2)noc1=O)n1c(C(=O)c2ccc(Br)cc2)noc1=O`: the Activity was 5%.

As for `CCS/C=C(/C)n1c(C(=O)c2ccc(Br)cc2)noc1=O`, the Activity is reported as 43%.

Consider `C/C(=C/[S+](C)[O-])n1c(C(=O)c2ccc(Br)cc2)noc1=O` (configuration not stated), for which the Activity was determined as 2%.

On to `C/C(=C/SS/C=C(/C)n1c(C(=O)c2ccc(Cl)cc2)noc1=O)n1c(C(=O)c2ccc(Cl)cc2)noc1=O`, for which the Activity was found to be 6%.

Take `C=CCS/C=C(/C)n1c(C(=O)c2ccc(Br)cc2)noc1=O`: the Activity worked out at 21%.

As to `CCCS/C=C(/C)n1c(C(=O)c2ccc(Br)cc2)noc1=O`, the Activity was 26%.

For `C/C(=C/SCC(C)C)n1c(C(=O)c2ccc(Cl)cc2)noc1=O`, the Activity was found to be 6%.

Tested on in the next experiment: not listed separately
The experiment is described as follows: Negative inotropic activity in guinea pig left atrium assessed as decrease in atrial tension at 100 uM relative to control. Format: functional, Cavia porcellus, Cardiac atrium. Also noted: scale not given: the % may be the effect or the level left.
Conditions: not given
In outline:
as §1
With `C/C(=C/S(C)(=O)=O)n1c(C(=O)c2ccc(Cl)cc2)noc1=O`, the Activity is 72%.

For the compound `C/C(=C/SCc1ccccc1)n1c(C(=O)c2ccc(Cl)cc2)noc1=O`, the Activity was determined as 78%.

Regarding `C/C(=C/SS/C=C(/C)n1c(C(=O)c2ccc(Br)cc2)noc1=O)n1c(C(=O)c2ccc(Br)cc2)noc1=O`, the Activity worked out at 73%.

`CCS/C=C(/C)n1c(C(=O)c2ccc(Br)cc2)noc1=O`: the Activity was 89%.

In the case of `C/C(=C/[S+](C)[O-])n1c(C(=O)c2ccc(Br)cc2)noc1=O` (configuration not stated), the Activity is 89%.

As for `C/C(=C/SS/C=C(/C)n1c(C(=O)c2ccc(Cl)cc2)noc1=O)n1c(C(=O)c2ccc(Cl)cc2)noc1=O`, the Activity is given as 72%.

As for `C=CCS/C=C(/C)n1c(C(=O)c2ccc(Br)cc2)noc1=O`, the Activity is recorded as 89%.

Turning to `CCCS/C=C(/C)n1c(C(=O)c2ccc(Br)cc2)noc1=O`, the Activity was found to be 80%.

Turning to `C/C(=C/SCC(C)C)n1c(C(=O)c2ccc(Cl)cc2)noc1=O`, the Activity is listed as 84%.
